Experimental data: article PMC9401513 (Clinical Cancer Research, 2021)

Tested on: patients with advanced solid tumors
Test: Adverse events graded by NCI-CTCAE v4.03 in phase I patients
Type: in vivo, human
Conditions: for Number of AEs (TRAEs) / Pts discontinued due to AEs (TRAEs) / Pts with AEs (TRAEs) / Pts with G3/G4 AEs (TRAEs) / Pts with SAEs (TRAEs) / Pts with dose reduction and temporary discontinuation due to AEs (TRAEs) / Pts with dose reduction due to AEs (TRAEs) / Pts with temporary discontinuation due to AEs (TRAEs): all cycles
Outline: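 Test compound was given by IV infusion over about 60 min every 3 weeks in sequential dose-escalation cohorts to adults with advanced solid tumors (ECOG 0–1). Adverse events were graded by NCI-CTCAE v4.03 over all cycles and tabulated as treatment-related by dose level. G-CSF was permitted after cycle 1. Antiemetics and corticosteroids were given at the physician's discretion.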

[1] = 0.2 mg/kg every 3 weeks, 2 evaluable pts
[2] = 0.5 mg/kg every 3 weeks, 2 evaluable pts
[3] = 1.25 mg/kg every 3 weeks, 2 evaluable pts
[4] = 2.1 mg/kg every 3 weeks, 4 evaluable pts
[5] = 2.8 mg/kg every 3 weeks, 96 evaluable pts
[6] = 3.7 mg/kg every 3 weeks, 6 evaluable pts

B1: cofetuzumab pelidotin (conjugate, chains of the INN, looked up)
VH: QVQLVQSGPEVKKPGASVKVSCKASGYTFTDYAVHWVRQAPGKRLEWIGVISTYNDYTYNNQDFKGRVTMTRDTSASTAYMELSRLRSEDTAVYYCARGNSYFYALDYWGQGTSVTVSS
VL: EIVLTQSPATLSLSPGERATLSCRASESVDSYGKSFMHWYQQKPGQAPRLLIYRASNLESGIPARFSGSGSGTDFTLTISSLEPEDFAVYYCQQSNEDPWTFGGGTKLEIK
modifications: auristatin-0101 payload, vc linker
- Number of AEs (TRAEs) [1]: 1 n (%)
- Pts discontinued due to AEs (TRAEs) [1]: 0 n (%)
- Pts with AEs (TRAEs) [1]: 1 (50.0) n (%)
- Pts with G3/G4 AEs (TRAEs) [1]: 1 (50.0) n (%)
- Pts with SAEs (TRAEs) [1]: 0 n (%)
- Pts with dose reduction and temporary discontinuation due to AEs (TRAEs) [1]: 0 n (%)
- Pts with dose reduction due to AEs (TRAEs) [1]: 0 n (%)
- Pts with temporary discontinuation due to AEs (TRAEs) [1]: 0 n (%)
- Number of AEs (TRAEs) [2]: 1 n (%)
- Pts discontinued due to AEs (TRAEs) [2]: 0 n (%)
- Pts with AEs (TRAEs) [2]: 1 (50.0) n (%)
- Pts with G3/G4 AEs (TRAEs) [2]: 0 n (%)
- Pts with SAEs (TRAEs) [2]: 0 n (%)
- Pts with dose reduction and temporary discontinuation due to AEs (TRAEs) [2]: 0 n (%)
- Pts with dose reduction due to AEs (TRAEs) [2]: 0 n (%)
- Pts with temporary discontinuation due to AEs (TRAEs) [2]: 0 n (%)
- Number of AEs (TRAEs) [3]: 6 n (%)
- Pts discontinued due to AEs (TRAEs) [3]: 0 n (%)
- Pts with AEs (TRAEs) [3]: 1 (50.0) n (%)
- Pts with G3/G4 AEs (TRAEs) [3]: 0 n (%)
- Pts with SAEs (TRAEs) [3]: 0 n (%)
- Pts with dose reduction and temporary discontinuation due to AEs (TRAEs) [3]: 0 n (%)
- Pts with dose reduction due to AEs (TRAEs) [3]: 0 n (%)
- Pts with temporary discontinuation due to AEs (TRAEs) [3]: 0 n (%)
- Number of AEs (TRAEs) [4]: 28 n (%)
- Pts discontinued due to AEs (TRAEs) [4]: 1 (25.0) n (%)
- Pts with AEs (TRAEs) [4]: 4 (100.0) n (%)
- Pts with G3/G4 AEs (TRAEs) [4]: 0 n (%)
- Pts with SAEs (TRAEs) [4]: 1 (25.0) n (%)
- Pts with dose reduction and temporary discontinuation due to AEs (TRAEs) [4]: 0 n (%)
- Pts with dose reduction due to AEs (TRAEs) [4]: 0 n (%)
- Pts with temporary discontinuation due to AEs (TRAEs) [4]: 0 n (%)
- Number of AEs (TRAEs) [5]: 475 n (%)
- Pts discontinued due to AEs (TRAEs) [5]: 2 (2.1) n (%)
- Pts with AEs (TRAEs) [5]: 84 (87.5) n (%)
- Pts with G3/G4 AEs (TRAEs) [5]: 40 (41.7) n (%)
- Pts with SAEs (TRAEs) [5]: 9 (9.4) n (%)
- Pts with dose reduction and temporary discontinuation due to AEs (TRAEs) [5]: 3 (3.1) n (%)
- Pts with dose reduction due to AEs (TRAEs) [5]: 7 (7.3) n (%)
- Pts with temporary discontinuation due to AEs (TRAEs) [5]: 16 (16.7) n (%)
- Number of AEs (TRAEs) [6]: 27 n (%)
- Pts discontinued due to AEs (TRAEs) [6]: 0 n (%)
- Pts with AEs (TRAEs) [6]: 5 (83.3) n (%)
- Pts with G3/G4 AEs (TRAEs) [6]: 3 (50.0) n (%)
- Pts with SAEs (TRAEs) [6]: 0 n (%)
- Pts with dose reduction and temporary discontinuation due to AEs (TRAEs) [6]: 1 (16.7) n (%)
- Pts with dose reduction due to AEs (TRAEs) [6]: 0 n (%)
- Pts with temporary discontinuation due to AEs (TRAEs) [6]: 0 n (%)
- patients reporting headache after infusion on cycle 1, day 1 or 2 (all patients, every 3 weeks and every 2 weeks cohorts): 29 patients
- grade 1–2 peripheral sensory neuropathy (every 2 weeks, N = 25): 20%
- grade 3 peripheral sensory neuropathy (every 2 weeks, N = 25): 8%
- patients discontinued because of a TRAE (every 2 weeks, N = 25): 4%
- patients with dose reduction (every 2 weeks, N = 25): 16%
- patients with grade ≥ 3 all-cause AEs (every 2 weeks, N = 25): 72%
- temporary discontinuations due to TRAEs (every 2 weeks, N = 25): 44%
- treatment-related grade 3–4 neutropenia (every 2 weeks, N = 25): 24%
- patients died on study (every 2 weeks, N = 25, disease progression): 16%
- deaths because of a treatment-related AE (every 3 weeks and every 2 weeks): None of the patients died because of a treatment-related AE
- treatment-emergent, all-cause AEs (every 3 weeks or every 2 weeks): all patients
- treatment-related grade 5 AEs (every 3 weeks regimen): ^aNo treatment-related grade 5 AEs were observed with the every 3 weeks regimen.
- febrile neutropenia (every 3 weeks, N = 112): 2.7%
- grade ≥ 3 treatment-related neutropenia (every 3 weeks, N = 112): 25%
- patients discontinued because of a TRAE (every 3 weeks, N = 112): 2.7%
- patients with dose reduction (every 3 weeks, N = 112): 6.3%
- patients with grade ≥ 3 all-cause AEs (every 3 weeks, N = 112): 79.4%
- temporary discontinuations due to TRAEs (every 3 weeks, N = 112): 14.3%
- treatment-related peripheral sensory neuropathy (all grade 1 or 2) (every 3 weeks, N = 112): 12.5%
- patients died on study (every 3 weeks, N = 112, mostly disease progression): 15.2%
